Data reported in ChEMBL document CHEMBL2010769, “Synthesis and antiviral activity of 6-deoxycyclopropavir, a new prodrug of cyclopropavir” (Bioorg Med Chem, 2012).
Active and inactive are the calls of the source. The calls are words filed in the database; no cut-off is given here.

Columns and labels:
Human betaherpesvirus 5 [1] = assay: Antiviral activity against HCMV Toledo infected in human thymus/liver tissue xenografted in SCID mouse assessed as decrease in viral infection at 6.25 mg/kg, po qd for 28 days measured on day 35 by RT-PCR analysis (reference value: 67%); assay type: functional, strain Toledo; set-up: scale not given: the % may be the effect or the level left
[2] = Prodrug activation assessed as cyclopropavir formation in presence of cow milk xanthine oxidase; conditions: cattle
How it was run: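 Cow-milk xanthine oxidase, 0.4 units, acting on 0.07 mM substrate in 0.05 M Na2HPO4, pH 7.5, at room temperature. Conversion followed continuously at 304 nm. UV spectra were taken before enzyme addition (T = 0) and at 720 min and matched against authentic parent and product.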

Mus musculus [3] = assay: Toxicity in BALB/c mouse assessed as changes in behavior at 5.6 mg/kg, po qd for 5 days relative to control; assay type: organism-based; set-up: dose 5.6 mg/kg, route oral; conditions: in vivo, 120 h
How it was run: (§1)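 Uninfected female BALB/c mice, 3 weeks old, in groups of 5. Compound suspended in 0.4% carboxymethylcellulose and given orally in 0.2 mL once daily for 5 days at 50, 16.7 or 5.6 mg/kg. Mean group body weight tracked over days 1–5 plus day 6 recovery. Clinical signs (ruffled coat, behaviour) were observed. Comparison was with vehicle-treated or untreated mice.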

Murid betaherpesvirus 1 [4] = assay: Antiviral activity against MCMV infected in BALB/c mouse assessed as decrease in virus-induced mean day of death at 50 mg/kg, po qd for 5 days administered 48 hrs after viral infection (reference value: 5.1 +/- 0.9 days); assay type: functional
Human betaherpesvirus 5 [5] = assay: Antiviral activity against HCMV Toledo infected in human thymus/liver tissue xenografted in SCID mouse assessed as mean log10 genome equivalents/animal at 6.25 mg/kg, po qd for 21 days by RT-PCR analysis (reference value: 3.82 +/- 1.24); assay type: functional, strain Toledo
Human alphaherpesvirus 3 = assay: Antiviral activity against VZV infected in HFF assessed as reduction in virus induced cytopathic effect; assay type: functional, organism-based
Murid betaherpesvirus 1 [6] = assay: Antiviral activity against MCMV infected in BALB/c mouse assessed as decrease in virus-induced mortality at 50 mg/kg, po qd for 5 days administered 48 hrs after viral infection (reference value: 100%); assay type: functional; set-up: scale not given: the % may be the effect or the level left
How it was run: (§2)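 Female BALB/c mice (3 weeks, 15/group) were inoculated ip with MCMV Smith at about LD90. Oral dosing of 0.2 mL in 0.4% CMC ran once daily for 5 days, starting 24 or 48 h post-inoculation. Mice were observed daily for 21 days. Mortality was compared with CMC placebo by Fisher's exact test.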

Mus musculus [7] = assay: Toxicity in BALB/c mouse assessed as ruffled coat appearance at 5.6 mg/kg, po qd for 5 days relative to control; assay type: organism-based; set-up: dose 5.6 mg/kg, route oral; conditions: in vivo, 120 h; how it was run: as §1
Mus musculus [8] = assay: Toxicity in BALB/c mouse assessed as changes in behavior at 16.7 mg/kg, po qd for 5 days relative to control; assay type: organism-based; set-up: dose 16.7 mg/kg, route oral; conditions: in vivo, 120 h; how it was run: as §1
Human betaherpesvirus 5 [9] = assay: Antiviral activity against HCMV AD169 infected in HFF assessed as reduction in virus induced cytopathic effect; assay type: functional, organism-based; conditions: Human betaherpesvirus 5, AD169
How it was run: (§3)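 HCMV work used human foreskin fibroblasts as primary cultures, propagated in MEM with 10% FBS and L-glutamine, with or without antibiotics.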

Murid betaherpesvirus 1 [10] = assay: Antiviral activity against MCMV infected in BALB/c mouse assessed as decrease in virus-induced mortality at 50 mg/kg, po qd for 5 days administered 24 hrs after viral infection (reference value: 67%); assay type: functional; set-up: scale not given: the % may be the effect or the level left; how it was run: as §2
Human betaherpesvirus 5 [11] = assay: Antiviral activity against HCMV Toledo infected in human thymus/liver tissue xenografted in SCID mouse assessed as mean log10 genome equivalents/animal at 12.5 mg/kg, po qd for 21 days by RT-PCR analysis (reference value: 3.82 +/- 1.24); assay type: functional, strain Toledo
Murid betaherpesvirus 1 [12] = assay: Antiviral activity against MCMV infected in BALB/c mouse assessed as decrease in virus-induced mean day of death at 50 mg/kg, po qd for 5 days administered 24 hrs after viral infection (reference value: 4.9 +/- 0.7 days); assay type: functional
Human betaherpesvirus 5 [13] = assay: Antiviral activity against HCMV Toledo infected in human thymus/liver tissue xenografted in SCID mouse assessed as decrease in viral infection at 12.5 mg/kg, po qd for 14 days by RT-PCR analysis (reference value: 92%); assay type: functional, strain Toledo; set-up: scale not given: the % may be the effect or the level left
Mus musculus [14] = assay: Toxicity in BALB/c mouse assessed as body weight loss at 16.7 mg/kg, po qd for 5 days relative to control; assay type: organism-based; set-up: dose 16.7 mg/kg, route oral; conditions: in vivo, 120 h; how it was run: as §1
Cowpox virus = assay: Antiviral activity against Cowpox virus infected in HFF assessed as reduction in virus induced cytopathic effect at 100 uM; assay type: functional, organism-based
Murid betaherpesvirus 1 [15] = assay: Antiviral activity against MCMV infected in BALB/c mouse assessed as decrease in virus-induced mortality at 5.6 mg/kg, po qd for 5 days administered 48 hrs after viral infection (reference value: 100%); assay type: functional; set-up: scale not given: the % may be the effect or the level left; how it was run: as §2
Human betaherpesvirus 5 [16] = assay: Antiviral activity against HCMV Toledo infected in human thymus/liver tissue xenografted in SCID mouse assessed as mean log10 genome equivalents/animal at 6.25 mg/kg, po qd for 14 days by RT-PCR analysis (reference value: 3.50 +/- 0.878); assay type: functional, strain Toledo
Murid betaherpesvirus 1 [17] = assay: Antiviral activity against MCMV infected in BALB/c mouse assessed as decrease in virus-induced mortality at 16.7 mg/kg, po qd for 5 days administered 24 hrs after viral infection (reference value: 67%); assay type: functional; set-up: scale not given: the % may be the effect or the level left; how it was run: as §2
Human betaherpesvirus 5 [18] = assay: Antiviral activity against HCMV Towne infected in HFF by plaque reduction assay; assay type: functional, organism-based; conditions: Human betaherpesvirus 5, Towne; how it was run: as §3
Mus musculus [19] = assay: Toxicity in BALB/c mouse assessed as ruffled coat appearance at 50 mg/kg, po qd for 5 days relative to control; assay type: organism-based; set-up: dose 50 mg/kg, route oral; conditions: in vivo, 120 h; how it was run: as §1
Vaccinia virus = assay: Antiviral activity against Vaccinia virus infected in HFF assessed as reduction in virus induced cytopathic effect at 100 uM; assay type: functional, organism-based; conditions: Orthopoxvirus vaccinia
Mus musculus [20] = assay: Toxicity in BALB/c mouse assessed as ruffled coat appearance at 16.7 mg/kg, po qd for 5 days relative to control; assay type: organism-based; set-up: dose 16.7 mg/kg, route oral; conditions: in vivo, 120 h; how it was run: as §1
Human betaherpesvirus 5 [21] = assay: Antiviral activity against HCMV Toledo infected in human thymus/liver tissue xenografted in SCID mouse assessed as decrease in viral infection at 6.25 mg/kg, po qd for 28 days by RT-PCR analysis (reference value: 92%); assay type: functional, strain Toledo; set-up: scale not given: the % may be the effect or the level left
[22] = Cytotoxicity against human Akata cells; assay type: cell-based
Human betaherpesvirus 5 [23] = assay: Antiviral activity against HCMV Toledo infected in human thymus/liver tissue xenografted in SCID mouse assessed as mean log10 genome equivalents/animal at 6.25 mg/kg, po qd for 28 days by RT-PCR analysis (reference value: 3.73 +/- 0.784); assay type: functional, strain Toledo
Human betaherpesvirus 5 [24] = assay: Antiviral activity against HCMV Toledo infected in human thymus/liver tissue xenografted in SCID mouse assessed as mean log10 genome equivalents/animal at 12.5 mg/kg, po qd for 14 days by RT-PCR analysis (reference value: 3.50 +/- 0.878); assay type: functional, strain Toledo
Mus musculus [25] = assay: Toxicity in BALB/c mouse assessed as body weight loss at 5.6 mg/kg, po qd for 5 days relative to control; assay type: organism-based; set-up: dose 5.6 mg/kg, route oral; conditions: in vivo, 120 h; how it was run: as §1
Human betaherpesvirus 5 [26] = assay: Antiviral activity against HCMV Toledo infected in human thymus/liver tissue xenografted in SCID mouse assessed as decrease in viral infection at 6.25 mg/kg, po qd for 14 days by RT-PCR analysis (reference value: 92%); assay type: functional, strain Toledo; set-up: scale not given: the % may be the effect or the level left
Human alphaherpesvirus 1 = assay: Antiviral activity against HSV1 infected in HFF assessed as reduction in virus induced cytopathic effect; assay type: functional, organism-based

Nc1ncc2ncn(/C=C3/CC3(CO)CO)c2n1
Activity (Human betaherpesvirus 5 [1]): 100% | Drug metabolism [2]: Active | Activity (Mus musculus [3]): Non-toxic | Activity (Murid betaherpesvirus 1 [4]): 11.9 days | Activity (Human betaherpesvirus 5 [5]): 3.14 | EC50 (Human alphaherpesvirus 3): > 300 µM | Activity (Murid betaherpesvirus 1 [6]): 67% | Activity (Mus musculus [7]): Non-toxic | Activity (Mus musculus [8]): Non-toxic | EC50 (Human betaherpesvirus 5 [9]): > 300 µM | Activity (Murid betaherpesvirus 1 [10]): 47% | Activity (Human betaherpesvirus 5 [11]): 2.94 | Activity (Murid betaherpesvirus 1 [12]): 8.3 days | Activity (Human betaherpesvirus 5 [13]): 100% | Activity (Mus musculus [14]): Non-toxic | Activity (Cowpox virus): inactive | Activity (Murid betaherpesvirus 1 [15]): 0% | Activity (Human betaherpesvirus 5 [16]): 3.9 | Activity (Murid betaherpesvirus 1 [17]): 0% | EC50 (Human betaherpesvirus 5 [18]): > 100 µM | Activity (Mus musculus [19]): Non-toxic | Activity (Vaccinia virus): inactive | Activity (Mus musculus [20]): Non-toxic | Activity (Human betaherpesvirus 5 [21]): 58% | CC50 [22]: 71 µM | Activity (Human betaherpesvirus 5 [23]): 2.81 | Activity (Human betaherpesvirus 5 [24]): 3.03 | Activity (Mus musculus [25]): Non-toxic | Activity (Human betaherpesvirus 5 [26]): 92% | EC50 (Human alphaherpesvirus 1): > 300 µM
